pIC50: −log10 of the molar value.
Tests used:
[1] = target: Human immunodeficiency virus type 1 integrase (Human immunodeficiency virus 1, UniProt Q7ZJM1); assay: Inhibition of strand transfer for HIV-1 integrase
[2] = tested on: Human immunodeficiency virus; assay: Antiviral activity in presence of 50% NHS against HIV-1 replication in cells; format: functional, Human immunodeficiency virus 1; conditions: read-out: CIC95
[3] = tested on: Human immunodeficiency virus; assay: Antiviral activity in presence of 10% FBS against HIV-1 replication in cells; format: functional, Human immunodeficiency virus 1; conditions: read-out: CIC95
[4] = Human plasma albumin binding in pH 7.4 at RT; format: ADME, cell-free
Method in brief: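 Binding to human plasma protein, mainly albumin, was measured by analytical HPLC with UV detection. The assay ran in pH 7.4 buffer at room temperature, and the result was reported as percent protein bound.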

Sequence of Human immunodeficiency virus type 1 integrase (Q7ZJM1 whole entry): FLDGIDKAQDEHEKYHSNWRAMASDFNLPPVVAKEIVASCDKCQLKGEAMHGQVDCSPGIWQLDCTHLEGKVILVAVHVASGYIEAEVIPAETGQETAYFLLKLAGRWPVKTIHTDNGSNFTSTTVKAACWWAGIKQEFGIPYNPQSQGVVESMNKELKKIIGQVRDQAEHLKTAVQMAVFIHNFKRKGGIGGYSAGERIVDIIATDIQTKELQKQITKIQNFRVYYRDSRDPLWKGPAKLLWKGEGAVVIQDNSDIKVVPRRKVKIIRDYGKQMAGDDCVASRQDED

| SMILES | pIC50 [1] | IC95 [2] [nM] | IC95 [3] [nM] | Activity [4] [%] | IC95 ([2]; Human immunodeficiency virus 1) [nM] | IC95 ([3]; Human immunodeficiency virus 1) [nM] |
| --- | --- | --- | --- | --- | --- | --- |
| O=C1CC(c2nc(C(=O)NCc3ccc(F)cc3)c(O)c3ncccc23)NC(=O)N1 (racemic) | 8.00 | 55.7 | 53.7 | 92.1 | – | – |
| CN1C(=O)NC(=O)CC1c1nc(C(=O)NCc2ccc(F)cc2)c(O)c2ncccc12 (racemic) | 7.90 | – | – | – | 15.6 | 15.6 |
| O=C1CC(c2nc(C(=O)NCc3ccc(F)cc3)c(O)c3ncccc23)NC(=O)N1 (single isomer, unassigned; (-)) | 7.88 | 125 | 125 | – | – | – |
| CN1C(=O)CC(c2nc(C(=O)NCc3ccc(F)cc3)c(O)c3ncccc23)N(C)C1=O (stereo in doubt; 14) | 7.56 | 1000 | 250 | 97.8 | – | – |
| CN1C(=O)CC(c2nc(C(=O)NCc3ccc(F)cc3)c(O)c3ncccc23)N(C)C1=O (single isomer, unassigned; (-)) | 7.46 | 40.2 | 20.1 | 95 | – | – |
| O=C(NCc1ccc(F)cc1)c1ncc2cccnc2c1O | 7.48 | – | – | 99.2 | 5000 | 1250 |
| CN1C(=O)CC(c2nc(C(=O)NCc3ccc(F)cc3)c(O)c3ncccc23)N(C)C1=O (single isomer, unassigned; (+)) | 7.95 | 166.7 | 41.7 | 96 | – | – |
| CN1C(=O)CC(c2nc(C(=O)NCc3ccc(F)cc3)c(O)c3ncccc23)NC1=O (racemic) | 7.89 | – | – | – | 62.5 | 31.3 |
| CN1C(=O)CC(c2nc(C(=O)NCc3ccc(F)cc3)c(O)c3ncccc23)N(C)C1=O (racemic) | 8.06 | 60.7 | 18.6 | 94.3 | – | – |
| O=C1CC(c2nc(C(=O)NCc3ccc(F)cc3)c(O)c3ncccc23)NC(=O)N1 (single isomer, unassigned; (+)) | 7.96 | 93.8 | 93.8 | – | – | – |

From ChEMBL document CHEMBL1142852, “A series of 5-(5,6)-dihydrouracil substituted 8-hydroxy-[1,6]naphthyridine-7-carboxylic acid 4-fluorobenzylamide inhibitors of HIV-1 integrase and viral replication in cells” (Bioorg Med Chem Lett, 2005)
